Experiments:
Assay type in all cases: functional
[1] = tested on: Klebsiella pneumoniae; assay: Antimicrobial activity against Klebsiella pneumoniae isolate KpE expressing beta-lactamase OXA-48 and CTX-M-15 by Etest method
[2] = tested on: Providencia rettgeri; assay: Antimicrobial activity against Providencia rettgeri isolate expressing beta-lactamase OXA-48 and TEM-101 by Etest method in presence of beta-lactamase inhibitor clavulanic acid
Outline: (§1)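 MICs of β-lactams read from Etest strips. The test organisms are carbapenem-resistant, OXA-48-positive clinical Enterobacteriaceae isolates recovered from Turkey, Lebanon, Egypt, France and Belgium.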

[3] = tested on: Klebsiella pneumoniae; assay: Antimicrobial activity against Klebsiella pneumoniae isolate Kp6A expressing beta-lactamase OXA-48 and TEM-150 by Etest method in presence of beta-lactamase inhibitor clavulanic acid; outline: as §1
[4] = tested on: Escherichia coli; assay: Antimicrobial activity against Escherichia coli isolate J53 harboring pEnc1 containing beta-lactamase OXA-48 located within transposon Tn1999 by Etest method
Outline: (§2)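 β-Lactam MICs read with Etest strips. Strains are E. coli J53 recipient and J53 transconjugants carrying OXA-48-positive plasmids recovered from clinical enterobacterial isolates.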

[5] = tested on: Escherichia coli; assay: Antimicrobial activity against Escherichia coli isolate J53 harboring p7A containing beta-lactamase OXA-48 located within transposon Tn1999 by Etest method; outline: as §2
[6] = tested on: Escherichia coli; assay: Antimicrobial activity against Escherichia coli isolate J53 harboring pBb containing beta-lactamase OXA-48 located within transposon Tn1999.2 by Etest method; outline: as §2
[7] = tested on: Escherichia coli; assay: Antimicrobial activity against Escherichia coli isolate J53 harboring pL containing beta-lactamase OXA-48 located within transposon Tn1999.2 by Etest method in presence of beta-lactamase inhibitor clavulanic acid; outline: as §2
[8] = tested on: Escherichia coli; assay: Antimicrobial activity against Escherichia coli isolate J53 harboring p7A containing beta-lactamase OXA-48 located within transposon Tn1999 by Etest method in presence of beta-lactamase inhibitor clavulanic acid; outline: as §2
[9] = tested on: Escherichia coli; assay: Antimicrobial activity against Escherichia coli isolate J53 harboring pE containing beta-lactamase OXA-48 located within transposon Tn1999.2 by Etest method in presence of beta-lactamase inhibitor clavulanic acid; outline: as §2
[10] = tested on: Klebsiella pneumoniae; assay: Antimicrobial activity against Klebsiella pneumoniae isolate KpBIC expressing beta-lactamase OXA-48 by Etest method in presence of beta-lactamase inhibitor clavulanic acid; outline: as §1
[11] = tested on: Escherichia coli; assay: Antimicrobial activity against Escherichia coli isolate TOP10 harboring pBIC containing beta-lactamase OXA-48 located within transposon Tn1999.2 by Etest method in presence of beta-lactamase inhibitor clavulanic acid
Outline: (§3)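 β-Lactam MICs read with Etest strips. Strains are E. coli TOP10 host and TOP10 transformants made with plasmid DNA extract when conjugation failed. Transformants were selected on LB agar with ticarcillin 50 μg/ml.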

[12] = tested on: Klebsiella pneumoniae; assay: Antimicrobial activity against Klebsiella pneumoniae isolate KpL expressing beta-lactamase OXA-48 by Etest method in presence of beta-lactamase inhibitor clavulanic acid; outline: as §1
[13] = tested on: Escherichia coli; assay: Antimicrobial activity against Escherichia coli isolate J53 by Etest method in presence of beta-lactamase inhibitor clavulanic acid
[14] = tested on: Enterobacter cloacae; assay: Antimicrobial activity against Enterobacter cloacae isolate 2 expressing beta-lactamase OXA-48 and SHV-5 by Etest method in presence of beta-lactamase inhibitor clavulanic acid; outline: as §1
[15] = tested on: Klebsiella pneumoniae; assay: Antimicrobial activity against Klebsiella pneumoniae isolate Kp4A expressing beta-lactamase OXA-48 and CTX-M-15 by Etest method in presence of beta-lactamase inhibitor clavulanic acid; outline: as §1
[16] = tested on: Escherichia coli; assay: Antimicrobial activity against Escherichia coli isolate J53 harboring pA-1 containing beta-lactamase OXA-48 located within transposon Tn1999 by Etest method; outline: as §2
[17] = tested on: Klebsiella pneumoniae; assay: Antimicrobial activity against Klebsiella pneumoniae isolate Kp11978 expressing beta-lactamase OXA-48, SHV-2a and TEM-1 by Etest method in presence of beta-lactamase inhibitor clavulanic acid; outline: as §1
[18] = tested on: Escherichia coli; assay: Antimicrobial activity against Escherichia coli isolate J53 harboring pEcA containing beta-lactamase OXA-48 located within transposon Tn1999.2 by Etest method in presence of beta-lactamase inhibitor clavulanic acid; outline: as §2
[19] = tested on: Escherichia coli; assay: Antimicrobial activity against Escherichia coli isolate J53 harboring pBb containing beta-lactamase OXA-48 located within transposon Tn1999.2 by Etest method in presence of beta-lactamase inhibitor clavulanic acid; outline: as §2
[20] = tested on: Escherichia coli; assay: Antimicrobial activity against Escherichia coli isolate J53 harboring pEnc2 containing beta-lactamase OXA-48 located within transposon Tn1999 by Etest method; outline: as §2
[21] = tested on: Klebsiella pneumoniae; assay: Antimicrobial activity against Klebsiella pneumoniae isolate Kp3A expressing beta-lactamase OXA-48 by Etest method in presence of beta-lactamase inhibitor clavulanic acid; outline: as §1
[22] = tested on: Escherichia coli; assay: Antimicrobial activity against Escherichia coli isolate J53 harboring pI-1 containing beta-lactamase OXA-48 located within transposon Tn1999.2 by Etest method in presence of beta-lactamase inhibitor clavulanic acid; outline: as §2
[23] = tested on: Escherichia coli; assay: Antimicrobial activity against Escherichia coli isolate J53 harboring p3A containing beta-lactamase OXA-48 located within transposon Tn1999 by Etest method in presence of beta-lactamase inhibitor clavulanic acid; outline: as §2
[24] = tested on: Escherichia coli; assay: Antimicrobial activity against Escherichia coli isolate J53 harboring p5A containing beta-lactamase OXA-48 located within transposon Tn1999 by Etest method; outline: as §2
[25] = tested on: Klebsiella pneumoniae; assay: Antimicrobial activity against Klebsiella pneumoniae isolate Kp5A expressing beta-lactamase OXA-48 and SHV-5 by Etest method
[26] = tested on: Klebsiella pneumoniae; assay: Antimicrobial activity against Klebsiella pneumoniae isolate Kp6A expressing beta-lactamase OXA-48 and TEM-150 by Etest method
[27] = tested on: Escherichia coli; assay: Antimicrobial activity against Escherichia coli isolate J53 harboring p5A containing beta-lactamase OXA-48 located within transposon Tn1999 by Etest method in presence of beta-lactamase inhibitor clavulanic acid; outline: as §2
[28] = tested on: Escherichia coli; assay: Antimicrobial activity against Escherichia coli isolate J53 harboring pI-1 containing beta-lactamase OXA-48 located within transposon Tn1999.2 by Etest method; outline: as §2
[29] = tested on: Escherichia coli; assay: Antimicrobial activity against Escherichia coli isolate TOP10 harboring pPR containing beta-lactamase and TEM-101 by Etest method; outline: as §3
[30] = tested on: Klebsiella pneumoniae; assay: Antimicrobial activity against Klebsiella pneumoniae isolate Kp7A expressing beta-lactamase OXA-48 by Etest method; outline: as §1
[31] = tested on: Citrobacter freundii; assay: Antimicrobial activity against Citrobacter freundii isolate expressing beta-lactamase OXA-48 by Etest method
[32] = tested on: Escherichia coli; assay: Antimicrobial activity against Escherichia coli isolate J53 harboring pEnc1 containing beta-lactamase OXA-48 located within transposon Tn1999 by Etest method in presence of beta-lactamase inhibitor clavulanic acid; outline: as §2
[33] = tested on: Klebsiella pneumoniae; assay: Antimicrobial activity against Klebsiella pneumoniae isolate KpBEL expressing beta-lactamase OXA-48 by Etest method in presence of beta-lactamase inhibitor clavulanic acid; outline: as §1
[34] = tested on: Escherichia coli; assay: Antimicrobial activity against Escherichia coli isolate J53 harboring pEnc2 containing beta-lactamase OXA-48 located within transposon Tn1999 by Etest method in presence of beta-lactamase inhibitor clavulanic acid; outline: as §2
[35] = tested on: Citrobacter freundii; assay: Antimicrobial activity against Citrobacter freundii isolate expressing beta-lactamase OXA-48 by Etest method in presence of beta-lactamase inhibitor clavulanic acid; outline: as §1

Row | Compound | MIC [1] | MIC [2] | MIC [3] | MIC [4] | MIC [5] | MIC [6] | MIC [7] | MIC [8] | MIC [9] | MIC [10] | MIC [11] | MIC [12] | MIC [13] | MIC [14] | MIC [15] | MIC [16] | MIC [17] | MIC [18] | MIC [19] | MIC [20] | other results
1 | CC1(C)S[C@@H]2[C@H](NC(=O)[C@H](N)c3ccc(O)cc3)C(=O)N2[C@H]1C(=O)O [AMOXICILLIN] | > 512 µg/mL | > 256 µg/mL | > 512 µg/mL | > 512 µg/mL | > 512 µg/mL | > 512 µg/mL | > 256 µg/mL | > 512 µg/mL | > 512 µg/mL | > 512 µg/mL | > 512 µg/mL | > 256 µg/mL | 4 µg/mL | > 512 µg/mL | > 512 µg/mL | > 512 µg/mL | > 512 µg/mL | > 256 µg/mL | > 512 µg/mL | > 512 µg/mL | MIC [21]: > 512 µg/mL; MIC [22]: > 512 µg/mL; MIC [23]: > 512 µg/mL; MIC [24]: > 512 µg/mL; MIC [25]: > 512 µg/mL; MIC [26]: > 512 µg/mL; MIC [27]: > 512 µg/mL; MIC [28]: > 512 µg/mL; MIC [29]: > 256 µg/mL; MIC [30]: > 512 µg/mL; MIC [31]: > 512 µg/mL; MIC [32]: > 512 µg/mL; MIC [33]: > 256 µg/mL; MIC [34]: > 512 µg/mL; MIC [35]: > 512 µg/mL
2 | CC1(C)S[C@@H]2[C@H](NC(=O)[C@H](C(=O)O)c3ccsc3)C(=O)N2[C@H]1C(=O)O [TICARCILLIN] | > 512 µg/mL | > 256 µg/mL | > 512 µg/mL | > 512 µg/mL | > 512 µg/mL | > 512 µg/mL | > 256 µg/mL | > 512 µg/mL | > 512 µg/mL | > 512 µg/mL | > 512 µg/mL | > 256 µg/mL | 2 µg/mL | > 512 µg/mL | > 512 µg/mL | > 512 µg/mL | > 512 µg/mL | > 256 µg/mL | > 512 µg/mL | > 512 µg/mL | MIC [21]: > 512 µg/mL; MIC [22]: > 512 µg/mL; MIC [23]: > 512 µg/mL; MIC [24]: > 512 µg/mL; MIC [25]: > 512 µg/mL; MIC [26]: > 512 µg/mL; MIC [27]: > 512 µg/mL; MIC [28]: > 512 µg/mL; MIC [29]: > 256 µg/mL; MIC [30]: > 512 µg/mL; MIC [31]: > 512 µg/mL; MIC [32]: > 512 µg/mL; MIC [33]: > 256 µg/mL; MIC [34]: > 512 µg/mL; MIC [35]: > 512 µg/mL

From ChEMBL document CHEMBL1255404, “Spread of OXA-48-encoding plasmid in Turkey and beyond” (2010)
